Data: ChEMBL document CHEMBL1121744, “Synthesis and antihypertensive activity of a series of 8-substituted 1-oxa-3,8-diazaspiro[4.5]decan-2-ones” (J Med Chem, 1981)
Several values for one entry are separate records, joined by “and”; a condition that tells them apart may be missing. Equal entries are not always repeated. Activity calls are given as the source filed them. No cut-off for these calls is given here.

Legend:
[1] = Distribution coefficient between 1-Octanol and phosphate buffer at pH7.4; assay type: physicochemical; settings: 1-octanol/phosphate buffer, pH 7.4
How it was run: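 Octanol/buffer distribution measured at pH 7.4 in phosphate with sodium chloride. Either HPLC (0.004 M) or shake flask.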

Rattus norvegicus [2] = experiment: Antihypertensive activity as percentage fall in systolic blood pressure in spontaneously hypertensive rats after a period of 3 h for a dose of 50 mg/kg; assay type: functional, organism-based; design: dose 50 mg/kg; settings: Artery
How it was run: (§1)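 Male Okamoto-Aoki SHR, trained, in groups of four matched for mean systolic pressure; one group per run received water vehicle. Oral dosing in water (0.1 mL per 10 g) on two consecutive mornings. After the day-2 dose, rats were restrained at 30.0 ± 1.0 °C. Systolic pressure was read by tail cuff (inflated to 300 mmHg, first pulse) at 1–4 h. % fall is versus the untreated control group, by 1-tail t test (p ≤ 0.05).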

Rattus norvegicus [3] = experiment: Antihypertensive activity as percentage fall in systolic blood pressure in spontaneously hypertensive rats after a period of 1 hr for a dose of 50 mg/kg po; NS=Not significant; assay type: functional, organism-based; design: dose 50 mg/kg; settings: Artery
How it was run: (§2)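 Male Okamoto-Aoki SHR, trained, in groups of four matched for systolic pressure, with a concurrent vehicle control group. Oral dosing on two consecutive mornings, in water as solution or suspension at 0.1 mL/10 g. On day 2 rats were restrained at 30.0 ± 1.0 °C. Tail-cuff systolic pressure, four traces per rat, read at each hour. Per cent fall versus control; 1-tail t test, p ≤ 0.05.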

Rattus norvegicus [4] = experiment: Antihypertensive activity as percentage fall in systolic blood pressure in spontaneously hypertensive rats after a period of 2 hr for a dose of 50 mg/kg; assay type: functional, organism-based; design: dose 50 mg/kg; settings: Artery; how it was run: as §1
Rattus norvegicus [5] = experiment: Antihypertensive activity as percentage fall in systolic blood pressure in spontaneously hypertensive rats after a period of 4 hr for a dose of 50 mg/kg; assay type: functional, organism-based; design: dose 50 mg/kg; settings: Artery; how it was run: as §1
Rattus norvegicus [6] = experiment: The antihypertensive activity as percentage fall in systolic blood pressure in spontaneously hypertensive rats after a period of 3 hr for a dose of 75 mg/kg po; NS=Not significant; assay type: functional, organism-based; design: dose 75 mg/kg; settings: Artery; how it was run: as §2
Rattus norvegicus [7] = experiment: The antihypertensive activity as percentage fall in systolic blood pressure in spontaneously hypertensive rats after a period of 4 hr for a dose of 75 mg/kg po; NS=Not significant; assay type: functional, organism-based; design: dose 75 mg/kg; settings: Artery; how it was run: as §2
Rattus norvegicus [8] = experiment: The antihypertensive activity as percentage fall in systolic blood pressure in spontaneously hypertensive rats after a period of 1 hr for a dose of 50 mg/kg po
Rattus norvegicus [9] = experiment: The antihypertensive activity as percentage fall in systolic blood pressure in spontaneously hypertensive rats after a period of 2 hr for a dose of 50 mg/kg po
[10] = molecular target: T1, Adrenergic receptor alpha-2 (Rattus norvegicus, UniProt P22086+P19328+P22909); experiment: Antagonistic potency of compound for Alpha-2 adrenergic receptor; assay type: functional
T1 sequence (P22086 whole entry): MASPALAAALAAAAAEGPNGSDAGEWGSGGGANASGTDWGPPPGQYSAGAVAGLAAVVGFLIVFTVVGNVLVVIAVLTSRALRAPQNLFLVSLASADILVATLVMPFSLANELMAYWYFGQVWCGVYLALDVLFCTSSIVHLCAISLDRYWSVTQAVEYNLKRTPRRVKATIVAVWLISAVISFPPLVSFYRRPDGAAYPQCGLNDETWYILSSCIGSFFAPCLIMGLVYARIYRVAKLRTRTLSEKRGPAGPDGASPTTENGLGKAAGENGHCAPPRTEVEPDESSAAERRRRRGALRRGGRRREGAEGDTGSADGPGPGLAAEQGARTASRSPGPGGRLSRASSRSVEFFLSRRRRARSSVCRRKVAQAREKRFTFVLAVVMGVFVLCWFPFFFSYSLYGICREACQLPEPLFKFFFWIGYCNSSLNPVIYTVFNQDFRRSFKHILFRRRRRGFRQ
T1 sequence (P19328 whole entry): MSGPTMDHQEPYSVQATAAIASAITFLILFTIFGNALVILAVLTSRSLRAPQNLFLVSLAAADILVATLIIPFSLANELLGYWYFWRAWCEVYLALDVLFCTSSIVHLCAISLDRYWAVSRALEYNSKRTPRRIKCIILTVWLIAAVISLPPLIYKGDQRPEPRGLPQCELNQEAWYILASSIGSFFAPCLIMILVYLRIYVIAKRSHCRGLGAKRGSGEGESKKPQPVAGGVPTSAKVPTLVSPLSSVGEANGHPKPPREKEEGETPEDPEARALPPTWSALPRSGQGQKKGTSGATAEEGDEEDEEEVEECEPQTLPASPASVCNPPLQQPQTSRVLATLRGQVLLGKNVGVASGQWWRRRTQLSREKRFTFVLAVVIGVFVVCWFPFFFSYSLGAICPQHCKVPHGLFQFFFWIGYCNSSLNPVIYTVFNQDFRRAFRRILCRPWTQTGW
T1 sequence (P22909 whole entry): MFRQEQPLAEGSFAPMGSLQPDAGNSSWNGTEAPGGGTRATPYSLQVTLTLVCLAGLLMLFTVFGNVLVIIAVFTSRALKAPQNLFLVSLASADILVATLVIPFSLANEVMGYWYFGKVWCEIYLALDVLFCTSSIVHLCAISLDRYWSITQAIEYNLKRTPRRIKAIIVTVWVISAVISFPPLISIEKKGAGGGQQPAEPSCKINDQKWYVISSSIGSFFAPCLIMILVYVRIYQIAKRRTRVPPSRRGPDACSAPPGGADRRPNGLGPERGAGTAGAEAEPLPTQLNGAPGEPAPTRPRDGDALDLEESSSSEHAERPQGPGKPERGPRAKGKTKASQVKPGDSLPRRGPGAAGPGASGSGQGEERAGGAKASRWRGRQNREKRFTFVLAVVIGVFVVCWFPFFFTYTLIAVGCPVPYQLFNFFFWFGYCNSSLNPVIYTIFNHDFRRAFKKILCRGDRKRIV

[11] = molecular target: T2, Adrenergic receptor alpha-1 (Rattus norvegicus, UniProt P15823+P23944+P43140); experiment: Antagonistic potency of compound for Alpha-1 adrenergic receptor; assay type: functional
T2 sequence (P15823 whole entry): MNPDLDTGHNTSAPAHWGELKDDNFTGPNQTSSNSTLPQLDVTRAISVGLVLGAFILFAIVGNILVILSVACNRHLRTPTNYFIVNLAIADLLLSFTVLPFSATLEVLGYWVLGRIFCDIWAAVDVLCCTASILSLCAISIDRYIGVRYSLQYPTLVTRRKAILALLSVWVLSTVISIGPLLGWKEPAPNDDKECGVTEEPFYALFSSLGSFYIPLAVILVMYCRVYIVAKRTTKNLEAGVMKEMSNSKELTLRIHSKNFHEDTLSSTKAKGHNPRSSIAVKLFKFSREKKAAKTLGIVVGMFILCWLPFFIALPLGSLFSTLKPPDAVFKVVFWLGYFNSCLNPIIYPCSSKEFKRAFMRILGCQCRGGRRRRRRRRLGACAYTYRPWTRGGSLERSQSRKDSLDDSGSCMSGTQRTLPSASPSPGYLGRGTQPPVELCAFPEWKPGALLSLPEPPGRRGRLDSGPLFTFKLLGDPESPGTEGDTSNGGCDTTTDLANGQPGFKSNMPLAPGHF
T2 sequence (P23944 whole entry): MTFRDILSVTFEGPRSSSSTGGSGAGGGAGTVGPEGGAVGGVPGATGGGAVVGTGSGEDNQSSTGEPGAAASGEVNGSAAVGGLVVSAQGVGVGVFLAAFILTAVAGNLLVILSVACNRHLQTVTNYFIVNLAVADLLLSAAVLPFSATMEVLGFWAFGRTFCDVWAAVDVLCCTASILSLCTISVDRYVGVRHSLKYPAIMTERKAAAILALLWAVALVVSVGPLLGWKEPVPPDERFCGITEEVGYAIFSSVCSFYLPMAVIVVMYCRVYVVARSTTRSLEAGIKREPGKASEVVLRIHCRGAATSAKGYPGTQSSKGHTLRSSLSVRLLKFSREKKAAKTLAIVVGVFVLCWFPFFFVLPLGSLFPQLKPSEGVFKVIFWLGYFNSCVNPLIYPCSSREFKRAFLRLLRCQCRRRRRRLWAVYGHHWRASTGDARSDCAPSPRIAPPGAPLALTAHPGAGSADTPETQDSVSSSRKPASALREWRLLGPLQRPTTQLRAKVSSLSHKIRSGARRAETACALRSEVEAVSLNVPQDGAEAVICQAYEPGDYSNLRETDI
T2 sequence (P43140 whole entry): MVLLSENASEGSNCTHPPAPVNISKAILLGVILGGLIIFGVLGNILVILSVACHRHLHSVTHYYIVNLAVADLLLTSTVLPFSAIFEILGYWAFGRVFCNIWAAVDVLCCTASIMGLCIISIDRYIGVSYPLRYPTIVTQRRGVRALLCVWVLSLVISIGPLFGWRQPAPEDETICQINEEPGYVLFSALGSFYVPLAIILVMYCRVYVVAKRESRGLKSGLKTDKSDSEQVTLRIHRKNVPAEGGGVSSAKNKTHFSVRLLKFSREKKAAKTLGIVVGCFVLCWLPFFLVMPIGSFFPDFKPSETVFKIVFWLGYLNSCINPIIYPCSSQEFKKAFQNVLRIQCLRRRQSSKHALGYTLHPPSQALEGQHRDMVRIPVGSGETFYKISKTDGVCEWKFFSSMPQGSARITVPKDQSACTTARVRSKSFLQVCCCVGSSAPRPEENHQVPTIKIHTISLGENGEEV

Rattus norvegicus [12] = experiment: Antihypertensive activity as percentage fall in systolic blood pressure in spontaneously hypertensive rats after a period of 1 hr for a dose of 50 mg/kg; assay type: functional, Artery; how it was run: as §1
Rattus norvegicus [13] = experiment: Percentage fall in systolic blood pressure in spontaneously hypertensive rats after 2 hr following 50 mg/kg p.o.; assay type: functional, Artery; settings: route oral, 50 mg/kg; how it was run: as §1
Rattus norvegicus [14] = experiment: Percentage fall in systolic blood pressure in spontaneously hypertensive rats after 3 h following 50 mg/kg p.o.; assay type: functional, Artery; settings: route oral; how it was run: as §1
Rattus norvegicus [15] = experiment: The antihypertensive activity as percentage fall in systolic blood pressure in spontaneously hypertensive rats after a period of 3 hr for a dose of 50 mg/kg po
Rattus norvegicus [16] = experiment: The antihypertensive activity as percentage fall in systolic blood pressure in spontaneously hypertensive rats after a period of 4 hr for a dose of 50 mg/kg po

SMILES | logD [1] | Decrease in blood pressure (Rattus norvegicus [2]) | Decrease in blood pressure (Rattus norvegicus [3]) | Decrease in blood pressure (Rattus norvegicus [4]) | Decrease in blood pressure (Rattus norvegicus [5]) | Decrease in blood pressure (Rattus norvegicus [6]) | Decrease in blood pressure (Rattus norvegicus [7]) | Decrease in blood pressure (Rattus norvegicus [8]) | Decrease in blood pressure (Rattus norvegicus [9]) | pA2 [10] | pA2 [11] | Decrease in blood pressure (Rattus norvegicus [12]) | Decrease in blood pressure (Rattus norvegicus [13]) | Decrease in blood pressure (Rattus norvegicus [14]) | Decrease in blood pressure (Rattus norvegicus [15]) | Decrease in blood pressure (Rattus norvegicus [16])
CCN1CC2(CCN(CCc3c[nH]c4ccccc34)CC2)OC1=O | 1.92 | Not significant | inactive | Not significant | Not significant | – | – | – | – | – | – | – | – | – | – | –
CC(C)N1CC2(CCN(CCc3c[nH]c4ccccc34)CC2)OC1=O | 2.4 | – | – | – | – | inactive | inactive | 22% | 9% | – | – | – | – | – | – | –
CCC1NC(=O)OC12CCN(CCc1c[nH]c3ccccc13)CC2 (stereo not given) | 1.95 | – | – | – | – | – | – | 23% | 27% | 6 | 7.6 | 39% | 27% and 26% | 17% | 17% | 22%
